Columns and labels:
[1] = In vivo metabolic stability, mouse blood 5 min pi, without or with PA; set-up: species or system Swiss albino mice; details: peripheral mouse blood, HPLC; for Intact radiopeptide, 5 min pi (+ phosphoramidon): PA coinjected, n=2; for Intact radiopeptide, 5 min pi: radioligand alone, n=3
Summary of the method: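 Healthy male Swiss albino mice (30 ± 5 g) were injected with the 177Lu-labelled test peptide alone (n = 3) or with coinjected phosphoramidon (n = 2). Blood was collected at 5 min pi and analysed by HPLC radiochromatography for the percentage of intact radioligand.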

[2] = test system: PC-3 xenografts; assay: Biodistribution over time; assay type: in vivo, BALB/c nu/nu mice; details: 24 hr pi vs peak at 1 hr pi, 100 pmol
Summary of the method: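 PC-3-xenografted BALB/c nu/nu mice received the 177Lu-labelled test peptide (80 kBq, 100 pmol/animal, 100 μl) with coinjected NEP inhibitor phosphoramidon. Animals were euthanized at 0.5, 1, 2, 4, 24, 48 and 90 hr pi, and tumour and organ activity uptake were measured.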

[3] = test system: PC-3 xenografts; assay: Dosimetry estimates; set-up: species or system BALB/c nu/nu mice; details: per 60 MBq treatment cycle (200 pmol)
Summary of the method: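 Organ absorbed doses were estimated for a 100 pmol injection of the 177Lu-labelled test peptide. The estimate used time-course biodistribution data from PC-3-xenografted nude mice and a MOBY-phantom dosimetry model. Other peptide masses were scaled by the ratio of 1 hr uptake at 50–250 pmol to the 100 pmol 1 hr uptake; uptake versus mass was fitted with exponential curves. Doses were expressed per 60 MBq cycle.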

[4] = test system: PC-3 xenografts; assay: Experimental in vivo therapy; set-up: species or system BALB/c nu/nu mice
[5] = test system: PC-3 xenografts; assay: Influence of PA coinjection on biodistribution; assay type: in vivo, BALB/c nu/nu mice; details: 1 hr pi
[6] = test system: PC-3 xenografts; assay: Influence of injected peptide dose on biodistribution; assay type: in vivo, BALB/c nu/nu mice; details: 750 pmol in comparison to 50 pmol, 1 hr pi
Summary of the method: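 PC-3-xenografted BALB/c nu/nu mice (17 ± 2 g; tumours 0.19 ± 0.06 g) were injected with 80 kBq of the 177Lu-labelled test peptide at a total peptide dose of 50, 100, 250, 500 or 750 pmol/animal, with phosphoramidon coinjection. Tumour and organ uptake were measured at 1 hr pi; tumour slices were also examined by ex vivo autoradiography.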

SMILES: CC(C)C[C@H](NC(=O)C[C@H](O)[C@H](CC(C)C)NC(=O)[C@H](Cc1c[nH]cn1)NC(=O)CNC(=O)[C@@H](NC(=O)[C@H](C)NC(=O)[C@H](Cc1c[nH]c2ccccc12)NC(=O)[C@H](CCC(N)=O)NC(=O)[C@@H](Cc1ccccc1)NC(=O)COCCOCCNC(=O)CN1CCN(CC(=O)O)CCN(CC(=O)O)CCN(CC(=O)O)CC1)C(C)C)C(N)=O [^177Lu-DOTA-PEG2-RM26, metal not drawn]
- Intact radiopeptide, 5 min pi (+ phosphoramidon) [1]: > 96%
- Intact radiopeptide, 5 min pi [1]: 64.7 ± 4.6%

SMILES: CC(C)C[C@H](NC(=O)C[C@H](O)[C@H](CC(C)C)NC(=O)[C@H](Cc1c[nH]cn1)NC(=O)CNC(=O)[C@@H](NC(=O)[C@H](C)NC(=O)[C@H](Cc1c[nH]c2ccccc12)NC(=O)[C@H](CCC(N)=O)NC(=O)[C@@H](Cc1ccccc1)NC(=O)COCCOCCNC(=O)CCC(C(=O)O)N1CCN(CC(=O)O)CCN(CC(=O)O)CCN(CC(=O)O)CC1)C(C)C)C(N)=O (stereo partly drawn) [^177Lu-DOTAGA-PEG2-RM26, metal not drawn]
- Decrease of tumor uptake [2]: fourfold
- Estimated absorbed dose to the kidneys [3]: 5 Gy
- Estimated absorbed dose to the tumor [3]: 11 Gy
- Median survival compared with controls ([4]; 6 cycles iv every second day, n=11-12): significant prolongation of median survival
- Tumor growth ([4]; 6 cycles, 200 pmol/60 MBq, +PA): significant inhibition of tumor growth
- Intact radiopeptide, 5 min pi (+ phosphoramidon) [1]: > 98%
- Intact radiopeptide, 5 min pi [1]: 70.7 ± 3.1%
- Increase of pancreatic uptake with PA ([5]; 50 pmol, PA vs control): threefold
- Increase of tumor uptake with PA ([5]; 50 pmol, PA vs control): 1.6 fold
- Amplification of tumor uptake with PA ([5]; PA coinjection): 60%
- Decrease of tumor uptake [6]: threefold

SMILES: CC(C)C[C@H](NC(=O)C[C@H](O)[C@H](CC(C)C)NC(=O)[C@H](Cc1c[nH]cn1)NC(=O)CNC(=O)[C@@H](NC(=O)[C@H](C)NC(=O)[C@H](Cc1c[nH]c2ccccc12)NC(=O)[C@H](CCC(N)=O)NC(=O)[C@@H](Cc1ccccc1)NC(=O)COCCOCCNC(=O)CCC(C(=O)O)N1CCN(CC(=O)O)CCN(CC(=O)O)CC1)C(C)C)C(N)=O (stereo partly drawn) [^177Lu-NODAGA-PEG2-RM26, metal not drawn]
- Intact radiopeptide, 5 min pi (+ phosphoramidon) [1]: > 96%
- Intact radiopeptide, 5 min pi [1]: 64.0 ± 2.0%

— PMC6852655 (International Journal of Cancer, 2019)
